From ChEMBL document CHEMBL5661986, “Discovery of the SMYD3 Inhibitor BAY-6035 Using Thermal Shift Assay (TSA)-Based High-Throughput Screening” (SLAS Discov, 2021)
In brackets after ≈: the same amount, converted by molar mass. Activity calls are given as the source filed them. The rule behind the calls is not given here.

Key:
[1] = target: T1, Histone-lysine N-methyltransferase SMYD3 (Homo sapiens, UniProt Q9H7B4); assay: Binding affinity to recombinant human SMYD3 expressed in Escherichia coli assessed as catalytic inhibition using DYDNPIFEKFGKGGTYPRRYHVSYHGK-Biotin as substrate by scintillation proximity assay
T1 sequence (Q9H7B4 whole entry): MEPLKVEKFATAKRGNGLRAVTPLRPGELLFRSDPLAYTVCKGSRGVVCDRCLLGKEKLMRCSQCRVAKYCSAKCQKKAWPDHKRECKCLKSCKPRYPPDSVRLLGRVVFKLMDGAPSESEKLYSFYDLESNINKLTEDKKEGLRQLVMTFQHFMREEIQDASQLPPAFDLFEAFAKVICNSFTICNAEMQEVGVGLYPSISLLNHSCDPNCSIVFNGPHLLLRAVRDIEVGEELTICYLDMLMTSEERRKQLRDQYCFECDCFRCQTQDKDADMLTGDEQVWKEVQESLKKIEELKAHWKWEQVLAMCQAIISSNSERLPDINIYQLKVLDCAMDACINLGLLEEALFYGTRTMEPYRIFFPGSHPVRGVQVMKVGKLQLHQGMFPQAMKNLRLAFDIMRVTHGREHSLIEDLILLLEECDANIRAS

[2] = Lipophilicity, log D of the compound at pH 7.5; format: physicochemical; settings: buffer
[3] = Kinetic solubility of the compound at pH 6.5; format: physicochemical; settings: buffer, read-out: Kinetic_solubility
[4] = target: T2, Histone-lysine N-methyltransferase SMYD3 (Homo sapiens) (UniProt Q9H7B4); settings: dose 120.0 µM
T2 sequence (whole entry): T1 sequence (Q9H7B4 whole entry)

[5] = system: Histone-lysine N-methyltransferase SMYD3 (Homo sapiens), Q9H7B4 [UNDEFINED MUTATION]; assay: Inhibition of SMYD3 catalytic inactive mutant co-expressed with HA-tagged MAP3K2 transfected in human HeLa cells assessed as reduction of MAP3K2-K260me3 level upto 10 uM incubated for 20 hrs by Western blotting analysis; format: cell-based
Outline: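 After 4 h, compound or DMSO for 20 h. Lysates immunoblotted for MAP3K2-K260me3 (in-house antibody), HA, SMYD3 and MAP3K2 with infrared secondaries. K260me3 signal normalized to HA; three technical replicates, mean ± SEM, nonlinear fit.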

[6] = target: T2, Histone-lysine N-methyltransferase SMYD3 (Homo sapiens); assay: Binding affinity to recombinant human SMYD3 expressed in Escherichia coli assessed as change in melting temperature at 10 to 200 uM by SYPRO Orange staining based thermal shift assay; settings: dose 10-200 µM
Outline: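 Full-length untagged SMYD3 (aa 1–428, E. coli, His tag removed by TEV) at 1.5–2.0 µM with 5x SYPRO Orange in 20 mM Tris pH 7.0, 150 mM NaCl, 1.0 mM DTT; compound titration 10–200 µM; 4% DMSO control; melting scanned 25–80 °C at 0.1 °C/s; Tm shift read.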

[7] = target: T3, Histone-lysine N-methyltransferase SMYD1 (Homo sapiens) (UniProt Q8NB12); assay: Binding affinity to recombinant human SMYD1 expressed in Sf9 insect cells assessed as change in melting temperature at 120 uM by SYPRO Orange staining based thermal shift assay
T3 sequence (whole entry): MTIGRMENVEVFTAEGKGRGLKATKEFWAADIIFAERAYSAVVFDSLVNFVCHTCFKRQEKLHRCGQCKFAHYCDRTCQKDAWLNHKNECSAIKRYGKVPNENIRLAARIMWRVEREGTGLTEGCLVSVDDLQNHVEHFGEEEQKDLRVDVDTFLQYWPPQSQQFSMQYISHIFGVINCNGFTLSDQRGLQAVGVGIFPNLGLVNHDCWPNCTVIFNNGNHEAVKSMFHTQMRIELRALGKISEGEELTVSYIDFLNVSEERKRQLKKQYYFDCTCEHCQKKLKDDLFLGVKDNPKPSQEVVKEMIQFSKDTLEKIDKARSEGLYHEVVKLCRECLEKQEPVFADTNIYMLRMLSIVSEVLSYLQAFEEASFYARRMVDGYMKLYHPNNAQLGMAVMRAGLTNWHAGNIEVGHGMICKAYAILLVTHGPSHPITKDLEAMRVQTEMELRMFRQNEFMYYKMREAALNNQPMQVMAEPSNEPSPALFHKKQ
Outline: (§1)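 SMYD1 (aa 2–490) or SMYD2 (aa 2–433), His-tagged from Sf9, Ni-NTA then gel filtration; melt at 1.4 µM protein, 8x SYPRO Orange in 20 mM Tris pH 8.0, 100 mM NaCl, 8.5% glycerol, 1.0 mM DTT; scan 25–80 °C at 0.1 °C/s; 4% DMSO control.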

[8] = target: N-lysine methyltransferase SMYD2 (Homo sapiens) (UniProt Q9NRG4); assay: Binding affinity to recombinant human SMYD2 expressed in Sf9 insect cells assessed as change in melting temperature at 120 uM by SYPRO Orange staining based thermal shift assay; outline: as §1
[9] = Dissociation constant, pKa of compound; format: physicochemical

Sequence of N-lysine methyltransferase SMYD2 (Homo sapiens) (Q9NRG4 whole entry): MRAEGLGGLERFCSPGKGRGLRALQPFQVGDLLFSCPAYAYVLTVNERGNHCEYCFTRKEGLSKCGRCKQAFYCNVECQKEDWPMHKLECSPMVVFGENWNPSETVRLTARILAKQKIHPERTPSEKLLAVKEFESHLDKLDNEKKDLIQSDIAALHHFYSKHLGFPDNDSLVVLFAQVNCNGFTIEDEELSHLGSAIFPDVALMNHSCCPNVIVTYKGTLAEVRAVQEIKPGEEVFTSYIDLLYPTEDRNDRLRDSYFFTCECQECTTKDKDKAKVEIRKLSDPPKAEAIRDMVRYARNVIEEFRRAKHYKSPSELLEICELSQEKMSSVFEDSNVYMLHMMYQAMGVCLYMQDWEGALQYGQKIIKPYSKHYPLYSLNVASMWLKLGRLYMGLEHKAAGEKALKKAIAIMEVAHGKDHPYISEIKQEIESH

Row | IC50 [1] [nM] | logD [2] | solubility kinetic [3] [µg/mL] | deltaTm [4] [K] | inhibition [5] | deltaTm [6] [K] | deltaTm [7] [K] | deltaTm [8] [K] | pKa [9] | SMILES
1 | 1850 | 2.4 | 87.5 (≈ 216 µM) | 4.77 | – | – | – | – | – | CC1CC(=O)Nc2cc(C(=O)NCCC3CCC3)ccc2N1C(=O)c1ccccc1 (racemic)
2 | 2530 | – | – | 5.15 | – | – | – | – | – | C[C@@H]1CC(=O)Nc2cc(C(=O)NCCC3CC3)ccc2N1C(=O)N1CC2CC2C1 (some centres not stated)
3 | 1080 | 1.5 | 254 (≈ 573 µM) | 5.63 | – | – | – | – | – | C[C@H]1CC(=O)Nc2cc(C(=O)NCCC3CC3)ccc2N1C(=O)N1CCN(CCO)CC1
4 | > 100000 | – | – | – | inactive | – | – | – | – | C[C@@H]1CC(=O)Nc2cc(C(=O)N(C)CCC3CC3)ccc2N1C(=O)N1CC2CC2C1 (some centres not stated)
5 | 1030 | 2.2 | 312 (≈ 631 µM) | 5.63 | – | – | – | – | – | C[C@H]1CC(=O)Nc2cc(C(=O)NCCC3CC3)ccc2N1C(=O)N1CCC(NCC(F)(F)F)CC1
6 | 1970 | 2.1 | 95.5 (≈ 244 µM) | 3.9 | – | – | – | – | – | CC1CC(=O)Nc2cc(C(=O)NCCC3CC3)ccc2N1C(=O)c1ccccc1 (racemic)
7 | 259 | 1.4 | 294 | 7.56 | – | – | – | – | – | C[C@H]1CC(=O)Nc2cc(C(=O)NCCC3CC3)ccc2N1C(=O)N1CC[C@H](N)C1.Cl
8 | 177 | 1.5 | > 456 | 8.2 | – | – | – | – | – | CCN1CCC(N(C)C(=O)N2c3ccc(C(=O)NCCC4CC4)cc3NC(=O)C[C@@H]2C)CC1
9 | 459 | 1.7 | > 428 | 7.34 | – | – | – | – | – | CCN1CCN(C(=O)N2c3ccc(C(=O)NCCC4CC4)cc3NC(=O)C[C@@H]2C)CC1
10 | 1510 | 2.2 | – | 5.26 | – | – | – | – | – | C[C@H]1CC(=O)Nc2cc(C(=O)NCCC3CC3)ccc2N1C(=O)N1CCN(CC(F)(F)F)CC1
11 | 396 | 1.3 | 252 (≈ 609 µM) | 6.77 | – | – | – | – | – | C[C@H]1CC(=O)Nc2cc(C(=O)NCCC3CC3)ccc2N1C(=O)NC1CCNCC1
12 | 12000 | – | – | 2.4 | – | 0.7 | 0 | 0 | – | CCCCNC(=O)c1ccc2c(c1)NC(=O)CC(C)N2C(=O)c1ccccc1F (configuration not stated)
13 | 22000 | – | – | – | – | 0.2 | 0.2 | 0.2 | – | CCCCCNC(=O)c1ccc2c(c1)NC(=O)CC(C)N2C(=O)c1ccc(C)cc1 (configuration not stated)
14 | 18000 | – | – | – | – | 0.4 | -0.2 | 0.2 | – | CCCCNC(=O)c1ccc2c(c1)NC(=O)CC(C)N2C(=O)CCC1CCCC1 (configuration not stated)
15 | 832 | 1.4 | 330 | 5.91 | – | – | – | – | – | C[C@H]1CC(=O)Nc2cc(C(=O)NCCC3CC3)ccc2N1C(=O)N1CC[C@@H](N)C1.Cl
16 | 2330 | 2.1 | 231 (≈ 531 µM) | 5.6 | – | – | – | – | – | C[C@H]1CC(=O)Nc2cc(C(=O)NCCC3CC3)ccc2N1C(=O)N1CCC(F)(F)CC1
17 | 493 | 1.3 | 257 (≈ 602 µM) | 6.1 | – | – | – | – | – | C[C@H]1CC(=O)Nc2cc(C(=O)NCCC3CC3)ccc2N1C(=O)N(C)C1CCNCC1
18 | – | 1.4 | 320 (≈ 775 µM) | – | – | – | – | – | – | C[C@@H]1CC(=O)Nc2cc(C(=O)NCCC3CC3)ccc2N1C(=O)N1CCC(N)CC1
19 | 18000 | – | – | – | – | 0.2 | -0.2 | 0 | – | CCCNC(=O)c1ccc2c(c1)NC(=O)CC(C)N2C(=O)c1cccs1 (configuration not stated)
20 | 5560 | 2.4 | 345 (≈ 677 µM) | 3.34 | – | – | – | – | – | C[C@H]1CC(=O)Nc2cc(C(=O)NCCC3CC3)ccc2N1C(=O)N(C)C1CCN(CC(F)(F)F)CC1
21 | – | 1.4 | 318 (≈ 768 µM) | – | – | – | – | – | – | C[C@H]1CC(=O)Nc2cc(C(=O)NCCC3CC3)ccc2N1C(=O)N1CCC(N)CC1
22 | 27000 | – | – | – | – | 0 | -0.1 | 0.1 | – | CCCCCNC(=O)c1ccc2c(c1)NC(=O)CC(C)N2C(=O)C1CCCC1 (configuration not stated)
23 | 763 | 2 | 294 (≈ 700 µM) | 6.16 | – | – | – | – | – | C[C@H]1CC(=O)Nc2cc(C(=O)NCCC3CC3)ccc2N1C(=O)N1CCC(F)(F)C1
24 | 24000 | – | – | – | – | 0.2 | -0.2 | 0.2 | – | CCCCCNC(=O)c1ccc2c(c1)NC(=O)CC(C)N2C(=O)c1ccccc1F (configuration not stated)
25 | – | – | – | – | – | 0 | 0 | 0.2 | – | CCCCNC(=O)c1ccc2c(c1)NC(=O)CC(C)N2C(=O)c1cccc(F)c1 (configuration not stated)
26 | 2640 | – | – | 3.9 | – | – | – | – | – | C[C@H]1CC(=O)Nc2cc(C(=O)N(C)CCC3CC3)ccc2N1C(=O)N1CC2CC2C1 (some centres not stated)
27 | 54.2 | 1.4 | > 414 | 8.46 | – | – | – | – | 8.8 | C[C@H]1CC(=O)Nc2cc(C(=O)NCCC3CC3)ccc2N1C(=O)N1CCCNCC1
28 | 252 | 1.4 | 374 (≈ 936 µM) | 7.42 | – | – | – | – | – | C[C@H]1CC(=O)Nc2cc(C(=O)NCCC3CC3)ccc2N1C(=O)N1CCNCC1
